IDH1 R132H inh – IDH1 R132H (human) inhibition; IDH1 R132H reductase, diaphorase/resazurin fluorescence, 60 min; inhibition, % at 10 µM; 0.18% of 70,000 active; in the data active means inhibition above about 34%; inconclusive means no clear call, values can overlap the other calls; inactive means below about 11%;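 further: 0% = DMSO and 100% = no enzyme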
Target sequence (O75874 whole entry R132H): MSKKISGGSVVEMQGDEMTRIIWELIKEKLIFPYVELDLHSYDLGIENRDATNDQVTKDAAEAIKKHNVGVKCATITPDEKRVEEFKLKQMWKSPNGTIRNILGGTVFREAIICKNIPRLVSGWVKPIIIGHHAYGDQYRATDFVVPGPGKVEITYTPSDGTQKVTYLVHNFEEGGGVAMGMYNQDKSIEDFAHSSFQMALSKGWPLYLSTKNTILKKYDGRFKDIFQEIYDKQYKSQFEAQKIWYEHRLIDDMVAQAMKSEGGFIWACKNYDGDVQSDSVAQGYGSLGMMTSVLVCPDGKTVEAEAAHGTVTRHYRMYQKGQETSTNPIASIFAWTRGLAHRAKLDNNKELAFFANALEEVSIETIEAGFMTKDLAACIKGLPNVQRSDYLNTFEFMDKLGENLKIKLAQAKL
KDM4C inh – inhibitors of human demethylase GASC-1 KDM4C; GST-KDM4C 2-372, H3K9me3 peptide, LANCE TR-FRET; inhibition, % at 12.5 µM; 0.15% of 96,000 active;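 active means mean replicate inhibition above about 25%, with at least 55% of replicates also reaching it, limit read from the data, passing the limit was not always enough; inconclusive means only one of those two conditions met; inactive means neither condition met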
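Test system: N-terminal GST-fused human GASC-1 (KDM4C) fragment, residues 2-372; quantity: GASC-1 enzyme at 10 nM final in reaction; dosing: single dose; schedule: 30 min demethylation and 1 h detection at room temperature; signal: LANCE TR-FRET, excitation 340 nm, emissions 618 and 671 nm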
T cruzi growth-1 – blocks T. cruzi growth in NIH3T3 culture; T. cruzi beta-gal in NIH3T3, GalScreen luminescence, 90 h; inhibition, % at 8.34 µM; 5.9% of 77,000 active; AID 624255;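 active means mean inhibition above about 93%, with at least 55% of replicates each passing it, limit read from the data, passing the limit was not always enough; inconclusive means only one of those two conditions holds; inactive means neither condition holds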
Pf Dd2 inh – blocks growth of Plasmodium falciparum Dd2 parasites; activity change, % at 10 µM; AID 1159554; P. falciparum Dd2 growth, SYBR Green, 72 h; hits give low values; 2.3% of 94,000 active; in the data active means activity change below about -80%; inconclusive means no clear call, values can overlap the other calls
T cruzi growth-2 – inhibitors of T. cruzi proliferation. shares compounds with T cruzi growth-1. T. cruzi beta-gal in NIH3T3, GalScreen luminescence, 90 h. inhibition, % at 8.35 µM. 72% of 5,600 active. AID 651739;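 active means mean replicate inhibition above about 95% and at least 55% of replicates individually reaching it, limit read from the data; inconclusive means only one of the two criteria is met; inactive means neither criterion is met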
T cruzi growth-3 – inhibitors of T. cruzi proliferation | shares compounds with T cruzi growth-1 | T. cruzi beta-gal in NIH3T3, GalScreen luminescence, 90 h | inhibition, % at 2.09 µM | 21% of 5,600 active;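 active means mean inhibition above about 95%, with at least 55% of replicates also reaching it, limit read from the data; inconclusive means meets just one of the two conditions; inactive means meets neither condition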;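 further: plate controls were neutral control median for no effect and positive control median for full effect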
3T3 cytotox – kills mouse NIH/3T3 fibroblasts; shares compounds with T cruzi growth-1; NIH/3T3 viability, CellTiter-Glo ATP luminescence, 90 h; cytotoxicity (signal decrease), % at 8.35 µM; 14% of 5,600 active; AID 651742;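 active means mean signal decrease across replicates above about 35% based on untreated-well scatter, with enough replicates individually passing, limit read from the data; inconclusive means no rule stated though some were filed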;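 further: 0% = median of neutral control wells and 100% = median of positive control wells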
NIH3T3 tox 2 – NIH/3T3 (mouse) viability loss; shares compounds with T cruzi growth-1; NIH/3T3 viability, CellTiter-Glo ATP luminescence, 90 h; inhibition, % at 24.9 µM; 56% of 5,600 active;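 active means mean loss of cell viability signal at or above a set limit, and enough replicates individually reaching it; inconclusive means meets only the mean limit or only the replicate share; inactive means meets neither condition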;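 further: 0% = median of neutral control wells and 100% = median of positive control wells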
* hit, by the source's call; u = inconclusive; x = no result given; + = active, no number. A selection: hits, their analogues and other compounds. The true share with any hit is near 5.9%.

SMILES	IDH1 R132H inh	KDM4C inh	T cruzi growth-1	Pf Dd2 inh	T cruzi growth-2	T cruzi growth-3	3T3 cytotox	NIH3T3 tox 2
C[C@H](NC(=O)[C@@H]1N[C@@H]2c3ccc(C4=CCCC4)c(=O)n3C[C@@H]2[C@H]1CO)c1ccccc1	x	0.4	96.7*	x	40.1	-37.3	1.1	-10.1
CCc1cnc(N2[C@H](C#N)[C@@H](c3ccc(C#Cc4ccccc4F)cc3)[C@@H]2CO)s1	x	-0.8	100.4*	-52.7	100.1*	107.1*	-25.4	84.9*
C[C@H]1CCCCO[C@H](CN(C)S(=O)(=O)c2ccccc2)[C@@H](C)CN([C@@H](C)CO)C(=O)c2cc(NS(=O)(=O)c3ccc(Cl)cc3)ccc2O1	x	-4.5	113.8*	-52.1	103.2*	94.1	-11.9	-7.3
COc1cccc(-c2ccc3c(c2)O[C@H](CN(C)C(=O)C2CCC2)[C@H](C)CN([C@H](C)CO)S3(=O)=O)c1	0.1	-3.5	69.3	-13.7	x	x	x	x
Cc1ccc(S(=O)(=O)N(C)C[C@H]2OCCCC[C@@H](C)Oc3ccc(NC(=O)NC4CCCCC4)cc3C(=O)N([C@@H](C)CO)C[C@H]2C)cc1	x	-1.3	99.8*	-55.0	107.6*	31.2	-6.1	-53.7
C[C@H](CO)N1C[C@H](C)[C@H](CN(C)C(=O)Nc2ccc3c(c2)OCO3)OCCCC[C@H](C)Oc2ccc(NS(=O)(=O)c3ccccc3)cc2C1=O	-1.6	0.0	101.3*	-35.0	107.0*	40.5	6.1	-4.9
C[C@@H]1CN([C@@H](C)CO)S(=O)(=O)c2ccc(-c3ccccc3F)cc2O[C@H]1CN(C)Cc1cccnc1	26.1	3.6	101.0*	-67.7	100.8*	96.7*	56.1*	94.8*
COc1cc(C2C3=C(CC(C)(C)CC3=O)Nc3ncnn32)ccc1OCC(=O)N1CCOCC1 (stereo not drawn)	1.5	x	x	x	x	x	x	x
COC(=O)c1c(-c2ccccc2)csc1NC(=O)C1CCCCC1C(=O)O (stereo not drawn)	-0.3	x	x	x	x	x	x	x
C[C@@H]1CN([C@H](C)CO)C(=O)c2cc(/C=C/c3ccccc3)cnc2O[C@H]1CN(C)Cc1ccncc1	2.8	0.9	112.9*	-11.2	105.3*	66.0	14.4	30.4*
C[C@@H]1CCCCO[C@H](CN(C)Cc2ccc(Cl)c(Cl)c2)[C@@H](C)CN([C@H](C)CO)C(=O)c2cc(NC(=O)C3CCCCC3)ccc2O1	x	-0.3	91.5	-21.8	x	x	x	x
Cc1ccc(S(=O)(=O)N(C)C[C@@H]2OCCCC[C@H](C)Oc3ccc(NC(=O)NC4CCCCC4)cc3C(=O)N([C@@H](C)CO)C[C@@H]2C)cc1	1.2	-0.6	101.5*	-83.2*	106.5*	92.8	2.5	0.7
CCCC#Cc1ccc([C@@H]2[C@@H](CO)N(C(=O)C3CCCCC3)[C@H]2C#N)cc1	x	-1.4	88.6	-34.1	x	x	x	x
CN(C)CC(=O)N1CCCCN2[C@H](C1)[C@H](c1ccc(/C=C/c3ccccc3)cc1)[C@@H]2CO	x	-0.6	74.7	-4.9	x	x	x	x
C[C@@H]1CN([C@@H](C)CO)C(=O)c2cc(C3=CCCC3)cnc2O[C@@H]1CN(C)C(=O)Nc1ccc(C(F)(F)F)cc1	0.1	-2.2	u	-29.5	108.4*	88.2	u	104.2*
CCOC(=O)c1c(NC(=O)CSc2nc3c(cc2C#N)CCCC3)sc2c1CCCC2	0.7	x	x	x	x	x	x	x
CC(C)NC(=O)N[C@@H]1CC[C@H](CCNC(=O)C2CCC2)O[C@@H]1CO	0.2	-1.7	x	-5.8	x	x	x	x
O=C(C1CC1)N1CC(=O)N2[C@@H](CO)[C@H](c3ccc(C#CCc4ccccc4)cc3)[C@@H]2C1	x	0.5	x	-53.4	x	x	x	x
CC=Cc1ccc2n(c1=O)C[C@H]1[C@H](CO)[C@@H](C(=O)NCc3ccccn3)[C@@H]2N1C (mixture of isomers)	x	0.6	+	x	-18.1	33.1	-2.8	-14.2
O=C(Nc1ccccc1[N+](=O)[O-])c1cccc(S(=O)(=O)Nc2ccc(Br)cc2)c1	-0.3	x	x	x	x	x	x	x
CCC(=O)N1CCCCN2[C@H](C1)[C@@H](c1ccc(C#Cc3ccccc3F)cc1)[C@@H]2CO	x	-0.5	99.6*	-8.5	99.9*	61.3	50.2*	104.6*
C[C@H](CO)N1C[C@H](C)[C@H](CN(C)C(=O)Nc2cc(F)ccc2F)Oc2cc(C#CC3CCCC3)ccc2S1(=O)=O	0.5	-1.0	x	-38.5	x	x	x	x
CC(=O)CCc1ccc(Oc2ccc(C(F)(F)F)cn2)cc1	-0.8	x	x	x	x	x	x	x
CN(CC(=O)Nc1ccc(F)c(Cl)c1)S(=O)(=O)c1ccc2ccccc2c1	-0.1	x	x	x	x	x	x	x
C[C@H]1CCCCO[C@@H](CN(C)S(=O)(=O)c2ccc(F)cc2)[C@@H](C)CN([C@@H](C)CO)C(=O)c2cc(N(C)C)ccc2O1	x	0.9	80.6	-1.0	x	x	x	x
SMILES	IDH1 R132H inh	KDM4C inh	T cruzi growth-1	Pf Dd2 inh	T cruzi growth-2	T cruzi growth-3	3T3 cytotox	NIH3T3 tox 2
C[C@H]1CCCCO[C@@H](CN(C)S(=O)(=O)c2cccs2)[C@@H](C)CN([C@@H](C)CO)C(=O)c2cc(NC(=O)Nc3ccc(F)cc3)ccc2O1	-1.9	-0.5	98.5*	-44.6	108.8*	58.8	17.6	27.3*
O=C(C[C@@H]1CC[C@@H]2[C@H](COC[C@H](O)CN2Cc2ccc3c(c2)OCO3)O1)Nc1ccc(-c2ccccc2)cc1	x	0.7	115.0*	-23.9	99.1*	99.3*	16.1	30.3*
C[C@@H]1CN([C@@H](C)CO)S(=O)(=O)c2ccc(-c3ccncc3)cc2O[C@@H]1CN(C)Cc1ccccc1	x	-1.0	86.4	-29.1	x	x	x	x
CO[C@H]1CN(C)C(=O)c2cc(NS(=O)(=O)c3cccc(F)c3)ccc2OC[C@H](C)N(Cc2cc(F)ccc2F)C[C@H]1C	-0.9	-1.0	114.7*	-24.4	108.1*	73.8	-17.6	105.3*
O=C(NCC(F)(F)F)[C@H]1[C@H](CO)[C@H]2Cn3c(cccc3=O)[C@@H]1N2C(=O)C1CCC1	x	-1.4	3.2	17.9	x	x	x	x
C[C@H](CO)N1C[C@H](C)[C@H](CN(C)C(=O)C2CCCCC2)Oc2ncc(C#CCc3ccccc3)cc2C1=O	x	2.0	80.2	-48.9	x	x	x	x
C[C@H](CO)N1C[C@H](C)[C@@H](CN(C)Cc2ccc(Cl)c(Cl)c2)Oc2c(NC(=O)CCCCCC(=O)Nc3ccccc3N)cccc2C1=O	x	0.2	x	-71.9	x	x	x	x
C[C@H](CO)N1C[C@H](C)[C@H](CN(C)S(=O)(=O)c2cccc(F)c2)Oc2ncc(C#CC3CCCC3)cc2C1=O	-0.1	-2.0	100.4	-41.2	x	x	x	x
CC(=O)N1CCCCN2[C@H](C1)[C@@H](c1ccc(-c3ccc(C)cc3)cc1)[C@@H]2CO	x	-0.5	111.0*	17.4	38.1	-70.0	8.1	-0.5
O=C(C1CCC1)N1CCCCN2[C@@H](CO)[C@@H](c3ccc(-c4ccncc4)cc3)[C@@H]2C1	x	-0.7	109.2*	7.2	105.0*	86.5	20.2	50.8*
O=C(C[C@H]1C[C@H]2c3cc(NS(=O)(=O)c4ccc(F)cc4)ccc3O[C@H]2[C@H](CO)O1)NCc1ccccc1	-0.1	-4.1	-31.1	-44.2	x	x	x	x
Cc1ccc(S(=O)(=O)N(C)CC(=O)Nc2ccc(C(F)(F)F)cc2)cc1	-0.5	x	x	x	x	x	x	x

Compound activity (PubChem)
